Compound activity from PubChem BioAssay.
Most compounds without a hit are left out; they make up all but 2.6% or so of the library.
PAD4 FP inh = PAD4 (human) enzyme inhibition; recombinant PAD4, RCA probe fluorescence polarization; inhibition, % at 6.36 µM; 330,000 tested, 0.41% active; AID 485272;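 active means percent inhibition above a cutoff equal to the mean of all tested compounds plus 3 SD, cut at about 15% in these data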
GSTO1 counter = GSTO1 inhibition, counter-screen for RBBP9 inhibitors; P78417; recombinant GSTO1, activity-based probe fluorescence polarization; inhibition, % at 5.96 µM; 300,000 tested, 1.1% active; AID 1974;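 active means inhibition above the campaign mean inhibition plus 3 SD, cut at about 35% in these data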
Target sequence (P78417 whole entry, looked up): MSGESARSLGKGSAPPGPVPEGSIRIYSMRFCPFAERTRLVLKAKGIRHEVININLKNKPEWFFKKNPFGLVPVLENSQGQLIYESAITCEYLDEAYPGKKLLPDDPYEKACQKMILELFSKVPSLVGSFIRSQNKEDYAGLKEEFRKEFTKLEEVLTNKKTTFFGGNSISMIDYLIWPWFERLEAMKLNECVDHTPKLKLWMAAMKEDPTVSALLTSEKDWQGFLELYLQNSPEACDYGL
TDP2 absorb = TDP2 (human) inhibition, absorbance primary screen; O95551; recombinant TDP2, T5PNP hydrolysis, p-nitrophenol absorbance 415 nm; inhibition, % at 12.8 µM; 370,000 tested, 0.34% active; AID 720702;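 active means inhibition above the mean of all tested compounds plus 3 SD, set per campaign, cut at about 25% in these data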
Target sequence (O95551 whole entry, looked up): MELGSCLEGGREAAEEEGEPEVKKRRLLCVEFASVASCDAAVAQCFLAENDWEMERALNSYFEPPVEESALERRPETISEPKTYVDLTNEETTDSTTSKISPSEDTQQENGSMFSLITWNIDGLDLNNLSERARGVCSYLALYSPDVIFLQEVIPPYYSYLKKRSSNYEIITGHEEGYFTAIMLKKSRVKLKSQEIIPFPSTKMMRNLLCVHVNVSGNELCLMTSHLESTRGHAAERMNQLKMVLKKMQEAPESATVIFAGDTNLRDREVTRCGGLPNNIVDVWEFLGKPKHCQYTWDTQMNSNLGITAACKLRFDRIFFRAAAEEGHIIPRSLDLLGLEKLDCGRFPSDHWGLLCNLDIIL
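Evaluation: % inhibition relative to enzyme-containing and enzyme-free wells. Material: recombinant human TDP2. Benchmarks: enzyme-free and DMSO wells. Timing: enzyme reaction with compound for 2 h at 37 °C. Compound dosing: 12.8 µM only. Measured by: p-Nitrophenol epi absorbance. Reagent: T5PNP substrate at 5 mM, a TopII-DNA adduct mimic. Replication: single well per compound.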
PRMT1 inh = PRMT1 (human) inhibition, primary screen. recombinant PRMT1, activity-based probe fluorescence polarization. inhibition, % at 2.79 µM. 370,000 tested, 1.3% active. AID 652257;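 active means inhibition above about 21% made by adding two undisclosed values, limit read from the data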
Apaf-1 inh = blocks human Apaf-1 apoptosome activity | inhibition, % at 20 µM | reconstituted apoptosome caspase-3 activity, DEVD-Rh110 fluorescence | 330,000 tested, 0.71% active | O14727 | AID 489030; active means inhibition of at least 40% at 20 µM
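Material: reconstituted apoptosome with Apaf-1, cytochrome c, caspase-9, procaspase-3, dATP; medium: pH 7.5 Hepes buffer with CHAPS, BSA, DTT; also added: cytochrome c and DEVD-Rh110 substrate; timing: 30 min plus 50 min, RT; signal: Rh110 fluorescence intensity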
A number is an active result; - = inactive; . = no result shown.

SMILES	PAD4 FP inh	GSTO1 counter	TDP2 absorb	PRMT1 inh	Apaf-1 inh
Cc1cccc(N=C2NC(=O)S/C2=C\c2ccco2)c1	-	-	-	21	-
Cc1ccc(C)c(SCC(=O)Nc2oc(C)c3c(C)n[nH]c(=O)c23)c1	-	-	-	22.0	-
Nn1c(-c2ccc(F)cc2)nc2ccccc2c1=O	-	-	-	-	-
CCn1cc(/C=C/C(=O)Nc2ccn(Cc3c(F)c(F)cc(F)c3F)n2)cn1	-	-	-	22	-
CCCNc1cc(=S)nc(N)[nH]1	-	-	-	21.9	-
Cc1cc(=O)[nH]c(SCC(=O)Nc2nc3ccccc3s2)n1	-	-	-	21.2	-
O=c1/c(=C\c2cc([N+](=O)[O-])cc([N+](=O)[O-])c2O)sc2nc3ccccc3n12	-	-	.	.	-
COC(=O)c1ccc2nc(-c3ccco3)c(Cc3ccc(OC)cc3C)n2c1	.	.	-	21.9	.
CC(C)CCn1c(=O)c2ccccc2n2c(CN3CCCC3)nnc12	-	-	-	-	-
CCn1cc(/C=C/C(=O)Nc2ccc(C)cc2Br)cn1	-	-	-	-	-
C=CCC12C=C(OC)C(=O)C(C1=O)C(c1ccc(OC)cc1)C2C (stereo unspecified)	.	.	-	-	.
COc1ccc(Cl)cc1NC(=O)CN(C)C(=O)CN1C(=O)NC(C)(c2ccc3ccccc3c2)C1=O (stereo unspecified)	.	.	-	-	.
CCCCN(C(=O)CSc1nnc(Nc2ccccc2)s1)c1c(N)n(CCC)c(=O)[nH]c1=O	20	-	-	-	-
COc1ccc(N2CCN(CCCNC(=O)COc3ccc(C)cc3)CC2)cc1	.	.	-	-	.
Cc1cc(=O)[nH]c(SCC(=O)Nc2nc(-c3ccccc3)cs2)n1	-	-	-	-	-
CN(N=Cc1ccc(N(C)C)cc1)C(=O)c1ccccc1N	.	.	-	-	.
COc1cc(/C=C2\CCC/C(=C\c3ccc(O)c(OC)c3)C2=O)ccc1O	-	-	-	22	-
C#CCOCCOCCOCCNc1nc(N2CCN(C(=O)CCCCCCCCCCNC(=O)[C@H]([C@@H](C)CC)n3cc(CCCCN=C(N)N)nn3)CC2)nc(N2CCN(C(=O)CCCCCCCCCCNC(=O)[C@H](CCCN=C(N)N)n3cc(C[C@@H](C)CC)nn3)CC2)n1	-	-	.	.	45.6
CCOC(=O)C1Nc2ccc(C)cc2C2C=CCC12 (stereo unspecified)	-	-	-	22.6	-
CCCCOc1ccc(CSCCNC(=S)Nc2ccccc2)cc1	-	-	-	-	-
CCOC(=O)c1ccc(N2CSC3=C(C#N)C(c4ccc(OC)cc4OC)CC(=O)N3C2)cc1 (stereo unspecified)	-	-	-	-	50
O=C1CNC(=O)/C(=C/c2ccco2)N1	-	-	-	23	-
Cc1cc(=O)c2c(O)c(O)ccc2o1	-	-	-	23	-
O=C(Oc1ccccc1)c1ccc(NC(=O)c2ccco2)cc1	-	-	-	24.4	-
CC(C)(C)OC(=O)NCc1cc(F)ccc1/C=C/S(=O)(=O)NC1CCCC1	.	.	-	-	.
SMILES	PAD4 FP inh	GSTO1 counter	TDP2 absorb	PRMT1 inh	Apaf-1 inh
CCCCCN(C(=O)CCc1cn(CCCCC)c2ccccc12)c1ccc(Oc2cccnc2)cc1	.	.	-	-	.
Cc1ccccc1C(=O)NC(=S)NC1CCSC1=O (stereo unspecified)	-	-	-	-	-
O=C(COC(=O)Cc1ccc(Cl)cc1)Nc1ccccc1-c1ccccc1	-	36.4	-	-	-
OCCOCCn1c(C(CO)Nc2nc(-c3ccc(F)cc3)cs2)nc2ccccc21 (stereo unspecified)	-	-	-	-	-
CCc1cc(SC#N)ccc1N	-	-	-	23.9	-
COc1ccc(Cn2c(SCc3ccccc3C)nc3cc(OC)c(OC)cc3c2=N)cc1	-	-	-	-	70
COC(=O)[C@]12C[C@H](CC(=O)NCCc3ccccc3OC)C(=O)N(Cc3ccccc3)C1=C[C@H](C(C)(C)C)O[C@@H]2C	.	.	-	-	.
S=c1[nH]nc(Nc2ccccc2Cl)s1	-	-	-	23.4	-
Cc1c(C(=O)O)cccc1-c1ccc(/C=C2\SC(=O)NC2=O)o1	-	35.3	-	-	-
O=C(/C=C/c1ccco1)NC(=S)Nc1ccc(N2CCCC2)cc1	-	50	-	25	-
COc1ccccc1-c1ccc(SCC(=O)NC2CCCCC2)nn1	-	-	-	-	-
COc1ccc2ccccc2c1C1CC(=O)N2CN(C)CSC2=C1C#N (stereo unspecified)	-	-	-	-	71
O=C(COC(=O)Cc1c(Cl)cccc1Cl)Nc1ccccc1-c1ccccc1	-	-	-	-	-
CC1(C(=O)Nc2ccc3c(c2)OCCO3)CSCC(=O)N1CCc1ccccc1F (stereo unspecified)	.	.	-	-	.
CCS(=O)(=O)Nc1ccc2c(c1)C(=O)N(C)[C@@H]1CC[C@H](CC(=O)NCCOC)O[C@H]1CO2	.	.	-	-	.
COc1ccc(NC(=O)CCCn2c(=S)[nH]c3ccccc3c2=O)cc1	-	-	-	-	-
CN(C)C(CNC(=S)Nc1ccccc1Cl)c1cccnc1 (stereo unspecified)	-	-	-	-	-
Cc1nc2c(OCc3ccc(C#N)cc3)cccn2c1N(C)C(=O)CCC1CCCC1	.	.	-	-	.
Cc1nnc(NC(=O)CSc2ccc([N+](=O)[O-])cn2)s1	-	37	-	-	-
O=C1Nc2ccccc2-n2nnnc2C1N1CCN(c2ccc(C(F)(F)F)cn2)CC1 (stereo unspecified)	.	.	-	-	.
Cc1ccc(NC(=O)c2ccc(OC(=O)c3ccco3)cc2)cc1	-	-	-	-	-
CC(C)CNC(=O)C1Nc2ccc(OC(F)(F)F)cc2C2C=CCC12 (stereo unspecified)	-	-	-	-	-
Oc1ccc(C=Nc2ccc3ncccc3c2)c(O)c1	-	-	.	.	95
NC(=O)c1c(NC(=O)c2ccccc2)sc2c1CCN(Cc1ccccc1)C2	-	-	-	-	-
CC(C)N(Cc1ccccc1)C(=O)CCS(=O)(=O)c1ccc2c(c1)oc(=O)n2C	-	-	-	21.5	-
SMILES	PAD4 FP inh	GSTO1 counter	TDP2 absorb	PRMT1 inh	Apaf-1 inh
CC(=O)c1sc2nc(-c3ccco3)ccc2c1N	-	39	-	52	-
COc1ccc2c(CC(=O)N[C@@H](Cc3ccccc3)C(=O)O)cc(=O)oc2c1C	.	.	-	-	-
N#Cc1ccc(OCC(=O)NC2=NCCS2)cc1	-	-	-	26.8	-
COc1ccc(C(=O)CSc2nnc(-c3ccco3)n2C)cc1	-	-	-	24	-
S=c1[nH]nc(Cc2ccc(Br)cc2)n1/N=C/c1ccc(Cl)cc1	-	-	-	22.1	-
CN1C(=O)C[C@@](C#N)(C(=O)N2CCCC2)[C@H]1c1ccccc1	.	.	-	-	.
CC(C)(C)N1C(=O)c2ccc(C(=O)O)cc2C1=O	-	-	-	-	-
CCOC(=O)[C@@H]1CSCCS(=O)(=O)N1Cc1ccc(C(F)(F)F)cc1	.	.	-	-	.
O=C(CN1CCOCC1)N1CCCc2ccccc21	-	-	-	-	-
COc1cccc(NC(=O)CCCCCN2C(=O)[C@@H]3Cc4ccccc4CN3C2=O)c1	-	-	-	-	-
S=c1[nH]nc(Nc2cccc(Cl)c2)s1	-	-	-	-	-
O=C(CN1C(=O)NC(c2ccccc2)(c2ccccc2)C1=O)Nc1ccc(N2CCOCC2)cc1	-	.	-	-	-
